“Also recorded” adds a separate entry of the source.
Experiments:
human LIN28ΔF73A = human LIN28ΔF73A (Homo sapiens, UniProt Q9H9Z2, F73A); assay: Competition / dose-response fluorescence polarization assay with LIN28ΔF73A; format: binding; conditions: preE-let-7f, preE-let-7a, preE-let-7d, preE-let-7g
Outline: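 Recombinant human LIN28ΔF73A (150 nM in the screening master mix; set at the FP-titration Kd for competition) was mixed with 2 nM FAM-labelled preE-let-7 probe (let-7f, -7a, -7d or -7g) in buffer M (100 mM NaCl, 20 mM Tris-HCl pH 7.0, 5 mM MgCl2, 10% glycerol, 5 mM DTT, 0.1% NP-40). Test compound was dispensed at 12 concentrations, 50 μM–20 nM. IC50 came from a 1:1 inhibition fit; each assay was run at least twice.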

[1] = molecular target: mouse LIN28Δ:preE-let-7d complex (Mus musculus, UniProt Q8K3Y3); assay: HSQC spectroscopy; format: binding; conditions: 15N-labeled mouse LIN28Δ with unlabeled preE-let-7d
human LIN28Δ = human LIN28Δ (Homo sapiens, UniProt Q9H9Z2); assay: Saturation transfer difference spectroscopy, LIN28Δ; format: binding; conditions: 100 μM compound, 5 μM LIN28
Outline: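 Protein was dialysed overnight into 20 mM Bis-Tris pH 6.0, 100 mM NaCl, 10% v/v glycerol-d8, 5 mM DTT and D2O. Test compound was dissolved in DMSO-d6. Samples held 100 μM compound and 5 μM protein in dialysis buffer. STD spectra were collected at 700 MHz, irradiating the macromolecule only at −2 ppm, with a 2 s transfer delay.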

preE-let-7f = assay: Saturation transfer difference spectroscopy, preE-let-7f; format: binding, human; conditions: preE-let-7f alone
[2] = molecular target: human LIN28Δ:preE-let-7f complex (Homo sapiens, UniProt Q9H9Z2); assay: Differential scanning fluorimetry; format: binding; conditions: SYPRO Orange; 63°C without compound
HeLaLIN28B = assay: let-7-sensitive dual luciferase reporter assay, HeLaLIN28B; format: cell-based, human; conditions: LI71 50–100 μM, 48 hr
Outline: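 HeLa clone stably expressing N-FLAG-LIN28B at low level, from retroviral transduction, puromycin selection and single-cell sorting. Cells were lentivirally transduced with the let-7 dual luciferase sensor: LTR-driven Renilla with eight let-7 sites in the 3′ UTR plus HSV-TK firefly control, as a G418-selected polyclonal pool. Cells received test compound or DMSO vehicle, then were lysed for dual luciferase readout normalised to blank samples.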

K562 leukemia cells = assay: qPCR of microRNA species in K562 cells; format: cell-based, human; conditions: 100 μM, 48 hr
Outline: (§1)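 K562 leukaemia cells, or DKO+A mESCs (Lin28a/Lin28b double-knockout re-expressing wild-type LIN28A, in LIF/2i), were treated 48 hr with 100 μM test compound or vehicle. Total RNA was isolated with TRIzol and cDNA made with the miScript system. Mature and precursor microRNAs were quantified with specific primer assays relative to U6; n = 6 over two independent experiments.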

DKO+A mESCs = assay: qPCR of let-7 species in DKO+A mESCs; format: cell-based, mouse; conditions: 100 μM, 48 hr, LIF/2i culture, vs vehicle
Outline: as §1

Solubility in solution = format: physicochemical; conditions: water / solution
Cellular toxicity = format: cell-based; conditions: high micromolar concentrations

mouse LIN28Δ:preE-let-7d complex, sequence (Q8K3Y3 16-184, stated change not applied, one chain of several): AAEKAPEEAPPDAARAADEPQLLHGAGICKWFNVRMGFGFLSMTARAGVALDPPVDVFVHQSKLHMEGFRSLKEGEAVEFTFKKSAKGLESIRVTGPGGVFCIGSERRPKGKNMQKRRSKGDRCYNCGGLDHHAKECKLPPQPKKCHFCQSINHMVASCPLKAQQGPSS
human LIN28Δ, sequence (Q9H9Z2 16-187, stated change not applied): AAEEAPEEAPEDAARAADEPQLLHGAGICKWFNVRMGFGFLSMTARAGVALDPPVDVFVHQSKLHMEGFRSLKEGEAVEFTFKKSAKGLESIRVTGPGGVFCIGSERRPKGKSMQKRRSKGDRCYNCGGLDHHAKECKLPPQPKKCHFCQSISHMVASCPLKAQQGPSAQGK
human LIN28Δ:preE-let-7f complex, sequence (Q9H9Z2 16-187, stated change not applied, one chain of several): as the sequence (Q9H9Z2 16-187, stated change not applied) above
human LIN28ΔF73A, sequence (Q9H9Z2 16-187 F73A): as the sequence (Q9H9Z2 16-187, stated change not applied) above, with F58A counted along it

CCOc1cccc2c1N[C@@H](c1ccc(C(=O)O)cc1)[C@H]1CC=C[C@@H]21 [LI71]
IC50s with four let-7 pre-elements (human LIN28ΔF73A): all within the low micromolar range | HSQC peak intensity changes [1]: minor intensity reductions for a number of residues | Saturation transfer difference peaks (human LIN28Δ): saturation transfer difference peaks of LI71 occur | Saturation transfer difference peaks (preE-let-7f): but not preE-let-7f | Melting temperature of LIN28Δ:preE-let-7f complex with compound [2]: 60 °C | Relative Renilla luciferase activity (HeLaLIN28B): significantly reduce the relative Renilla luciferase activity | let-7 precursor species (K562 leukemia cells): not correlated with increased levels of let-7 precursor species | miR-16 (non-LIN28-regulated microRNA) (K562 leukemia cells): small but significant effect | miR-93, miR-99a and miR-151 (non-LIN28-regulated microRNAs) (K562 leukemia cells): did not observe significant effects | Mature let-7 species (K562 leukemia cells; vs DMSO): significant increase in several let-7 species | Mature let-7 species (DKO+A mESCs): increased levels of mature let-7 species | Solubility (Solubility in solution): better water solubility; also recorded: ample solubility in solution | Cellular toxicity (Cellular toxicity): low cellular toxicity

— paper PMC6511231 (Cell reports, 2018)
